Bioassay records as filed in PubChem.
PG9 Ab binder: binders of HIV-1 gp120 antibody PG9, primary screen, biochemical, TR-FRET; AID 624416, 2012; 0.43% of 360,000 active; HIV-1 gp120 / PG9 antibody interaction; inhibition, % at 6.7 µM; TR-FRET gp120-PG9 antibody binding; in the data active = inhibition above about 8.5%
NR2E3 ag-1: NR2E3 agonists in two-hybrid cells, primary screen, cell-based, luminescence, CHO-S, Gal4-NCOR/VP16-NR2E3 | luciferase | inhibition of corepressor binding, % at 3.98 µM | 0.35% of 360,000 active | AID 602229, 2012;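 active = inhibition above the mean of all tested compounds plus 3 SD, cut at about 70% in these data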;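 note: 0% = DMSO with NR2E3 transfected cells and 100% = cells lacking NR2E3 construct; higher means lower luciferase signal from less NR2E3 corepressor binding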
NR1D1 modulator: modulators of Rev-erb alpha DNA binding, primary screen, biochemical, FITC-DNA, fluorescence polarization, uHTS; Nuclear receptor subfamily 1 group D member 1 (Homo sapiens), P20393; Rev-erbα–FITC-DNA binding, 90 min; activity, % at 10 µM; 0.79% of 370,000 active;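 active = activity above about 14%, limit read from the data; passing the limit was not always enough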;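 note: 0% = DMSO wells with 35 nM protein and 100% = DMSO wells with 750 nM protein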
Target sequence (P20393 whole entry, looked up): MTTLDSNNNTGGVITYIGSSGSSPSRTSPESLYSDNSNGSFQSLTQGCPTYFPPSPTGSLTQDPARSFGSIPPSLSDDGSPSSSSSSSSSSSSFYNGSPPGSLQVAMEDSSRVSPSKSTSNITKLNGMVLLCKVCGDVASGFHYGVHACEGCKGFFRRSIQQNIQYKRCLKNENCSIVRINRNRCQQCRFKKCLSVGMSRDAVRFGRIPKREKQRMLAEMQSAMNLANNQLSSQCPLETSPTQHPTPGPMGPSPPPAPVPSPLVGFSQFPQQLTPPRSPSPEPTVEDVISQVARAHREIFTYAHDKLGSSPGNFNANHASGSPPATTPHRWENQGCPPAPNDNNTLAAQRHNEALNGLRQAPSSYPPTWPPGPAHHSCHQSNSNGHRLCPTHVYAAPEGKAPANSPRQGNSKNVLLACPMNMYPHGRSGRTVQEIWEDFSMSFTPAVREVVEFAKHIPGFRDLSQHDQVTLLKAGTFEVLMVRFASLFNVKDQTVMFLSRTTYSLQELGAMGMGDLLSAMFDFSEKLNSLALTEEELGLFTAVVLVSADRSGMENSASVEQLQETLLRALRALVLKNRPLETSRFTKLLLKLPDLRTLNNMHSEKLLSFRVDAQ
NR2E3 ag-2: inhibitors of NR2E3-RetCOR corepressor binding, primary screen, NR2E3 agonist project, biochemical, TR-FRET, GST-NR2E3, biotin-RetCOR; AID 2300, 2010; inhibition of corepressor binding, % at 4.78 µM; 1536-well; 0.12% of 320,000 active; Photoreceptor-specific nuclear receptor (Homo sapiens), Q9Y5X4;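 active = percent inhibition above the cutoff of mean plus 3 SD of all tested compounds, set per screening campaign, cut at about 20% in these data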;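 note: 0% = DMSO wells and 100% = biotin wells as full block of FRET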
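Material – GST-tagged NR2E3 plus biotinylated RetCOR corepressor · Quantity – NR2E3 fusion 1.35 nM · Times – 5 h incubation at 4 °C · Medium – pH 7.5 Tris-based buffer · Technique – TR-FRET, Eu(K)-anti-GST donor, streptavidin-D2 acceptor, ex 340, em 617/671 nm · Benchmarks – high control biotin, low control 0.6% DMSO · Format – 1536-well plates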
Rev-erbA confirm: modulators of Rev-erb alpha DNA binding, confirmation, biochemical, FITC-DNA, fluorescence polarization, single point; shares compounds with NR1D1 modulator; 90 min; activation, % at 25 µM; 61% of 3,000 active; AID 1259319, 2017;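 active = activation at or above a set limit, or at least 3 SD above the negative control mean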;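 note: 0% = 35 nM protein with DMSO and 100% = 750 nM protein high control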
RORg counter: modulation of RORgamma DNA binding, dose response, counter-screen for Rev-erb alpha modulator project, biochemical, fluorescence polarization, FITC-DNA | shares compounds with NR1D1 modulator | purified RORgamma protein-FITC-DNA binding | IC50, µM | 8% of 910 active | AID 1259320, 2017;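 active = Compounds whose fitted half-maximal concentration for disrupting protein-DNA binding is below 10 micromolar; the record names Rev-erb in its text, so the target is in doubt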
The depositor's hits bear a star; i = inactive; . = not tested or not shown. Sampled rows, rich in hits. Any-hit rate of the full collection: about 1.4%.

SMILES	PG9 Ab binder	NR2E3 ag-1	NR1D1 modulator	NR2E3 ag-2	Rev-erbA confirm	others
COC(=O)[C@H](CC(C)C)N(CCCc1cn(Cc2ccc(C)cc2)nn1)S(=O)(=O)c1ccccc1Br	.	.	0	.	.
CN(C)c1cccc(/C=C2\CC3(OC(=O)c4ccc(Cl)cc4)CCCN2C3)c1 (stereo not drawn)	.	.	3	.	.
NS(=O)(=O)c1ccc(CCNc2ccccc2[N+](=O)[O-])cc1	-1	-37	21*	1	13
Cc1noc(C)c1C(=O)N1CCC1(C)C(=O)NS(=O)(=O)c1cccc(Cl)c1 (stereo not drawn)	0	-12	1	.	.
N#Cc1ccc(C#Cc2ccc3oc4ccccc4c(=O)c3c2)cc1	-1	-5	16*	.	17
COC(=O)c1ccccc1NC(=O)CSCC(=O)Nc1ccccc1	3	-5	1	3	.
COc1cc(C(=O)Nc2cccc(-c3nc4ncccc4o3)c2C)cc(OC)c1OC	2	3	3	-3	.
COc1ccc(NC(=O)/C(C#N)=C\c2ccc(N3CCOCC3)o2)cc1	-20	-41	65*	-10	41*	RORg counter=i
O=C1c2cccc3cccc(c23)N1Cc1ccc(F)cc1	-2	-23	1	1	.
Cc1ccc(NC(=O)c2sc3ncn(CC(=O)N4CCOCC4)c(=O)c3c2C)c(Br)c1	-1	-41	28*	-1	7
O=C(O)c1ccc(NC2=C/C(=N/S(=O)(=O)c3ccccc3)c3ccccc3C2=O)cc1	-19	-8	-20	.	.
S=c1nc(C2CC2)[nH]c2ccccc12	3	10	2	18	.
CO[C@H]1C[C@H](O[C@H]2[C@H](C)[C@@H](O[C@@H]3O[C@H](C)C[C@H](N(C)C)[C@H]3O)[C@@H](C)C[C@]3(CO3)C(=O)[C@H](C)[C@@H](O)[C@@H](C)[C@@H](C)OC(=O)[C@@H]2C)O[C@@H](C)[C@@H]1O	.	.	2	.	.
CC(=O)c1ccc(NC(=O)COC(=O)c2ccccc2Sc2ccccc2C#N)cc1	-2	-32	55*	2	31*	RORg counter=>40
COc1ccc(Cn2c(C)cc(O)cc2=O)cc1	2	.	-1	.	.
O=C1C(NC(=O)C(F)(F)Br)CCCCN1Cc1cccc(C(F)(F)F)c1 (stereo not drawn)	.	.	1	.	.
Cn1cc(C(=O)NCc2cccs2)c(=O)c2cc(S(=O)(=O)N3CCCC3)ccc21	-1	-18	28*	-3	25*
CCCN(C(=O)c1ccco1)c1nnc(-c2ccncc2)s1	0	-7	1	-2	.
O=C1c2c(O)cccc2C(C2OC(CO)C(O)C(O)C2O)c2cc(CO)cc(O)c21 (stereo not drawn)	.	.	0	.	.
CC(=O)N1c2ccccc2C(=O)NCC1C(=O)NC(C)(C)C (stereo not drawn)	.	.	0	.	.
CC1(C)CC(=O)C=C(Nc2ccccc2NC(=O)c2cc(Cl)ccc2F)C1	.	.	-5	.	.
Cc1ccc(-c2cccc3[nH]cc(C)c23)s1	.	.	14	.	.
COCCN(Cc1cc2cc(C)ccc2n2nnnc12)C(=S)Nc1ccc(C)cc1	2	4	104*	-1	49*	RORg counter=>40
CCCN(C(=O)c1cc(S(=O)(=O)N(C)c2ccccc2OC)ccc1C)C1CCS(=O)(=O)C1 (stereo not drawn)	-2	-26	3	.	.
O=C1CSC(c2ccccc2)N1Nc1nc(N2CCOCC2)nc(N2CCOCC2)n1 (stereo not drawn)	-2	4	22*	1	5
SMILES	PG9 Ab binder	NR2E3 ag-1	NR1D1 modulator	NR2E3 ag-2	Rev-erbA confirm	others
O=c1[nH]c(/C=C/c2ccccc2OC(F)F)nc2c1cnn2-c1ccccc1	3	-16	24*	-3	5
CCN1CCCCC(NC(=O)c2ccccc2C)C1=O (stereo not drawn)	.	.	-1	.	.
CN(CC(=O)Nc1cccc(F)c1)C(=O)CCc1nc2sc3c(c2c(=O)[nH]1)CCCC3	2	22	20*	1	7
CCC[C@H]1[C@@H](N(C)Cc2cccs2)CC[C@@]23CCCN2C(=O)CCC[C@@H]13	.	.	43*	.	52*	RORg counter=>40
CN1C(=O)N(C)c2ccc(C=O)c3cccc1c23	-3	-26	8	2	.
CCOc1ccc(N=Nc2c(=O)[nH]n3c(=O)cc(C)[nH]c23)cc1	-15	-62	25*	-14	41*	RORg counter=>40
CCCCNC(=O)C(=O)Nc1ccc2c(c1)N(S(=O)(=O)c1cccs1)CCC2	-1	-47	5	.	.
COC(=O)c1c(C(=O)c2ccc(Br)cc2)n(C)c2ccccc12	4	-11	18*	6	21*
CCOc1cc(/C=C2\NC(=O)NC2=O)cc([N+](=O)[O-])c1O	-34	12	19*	-25	-2
COc1ccc2c(Cl)c(-c3nnc(SCC(=O)c4ccccc4)n3C)sc2c1	1	2	95*	-4	117*	RORg counter=i
O=S(=O)(c1ccc2nc(N3CCN(c4ccccc4F)CC3)ccc2c1)N1CCCCC1	0	10	41*	-1	31*	RORg counter=>40
Cc1cc(=O)nc2c3ccccc3n(C(C)C(=O)NCCC(C)C)n12 (stereo not drawn)	-3	12	-1	3	.
CCCC(=O)N=C1SC2CS(=O)(=O)CC2N1c1ccc(-c2nc3ccc(C)cc3s2)cc1 (stereo not drawn)	0	-132	38*	-2	6
COc1ccc(C(=O)Nc2nnc(-c3ccc(F)cc3)s2)c(OC)c1	0	-20	25*	.	-12
Cc1ccc(Nc2nccc(N(C)c3ccc4c(C)n(C)nc4c3)n2)cc1S(N)(=O)=O	.	.	2	.	.
O=S1(=O)c2ccc(Br)cc2N2CC[C@H](C2)N1Cc1ccc(Cl)cc1	2	-14	-7	.	.
N#C/C(=C\c1ccc(N2CCOCC2)o1)C(=O)Nc1ccc(O)cc1	-26	-46	44*	-16	27*
CC(/C=C/c1ccccc1F)=N\NC(=O)c1cccc(F)c1	-1	-57	17*	0	1
Cc1noc(C)c1NC(=O)Nc1ccc2c(c1)C(=O)N(C)[C@H]1CC[C@H](CC(=O)NCc3ccc(Cl)cc3)O[C@@H]1CO2	.	.	14	.	.
CCCCn1c(=O)[nH]c(=O)c2c1nc(-c1ccc(-c3ccccc3)cc1)n2C	-2	-22	20	7	.
Cc1cc2c(cc(C(=O)OC(C)C(=O)NCc3ccccc3)n2C)o1 (stereo not drawn)	-1	-13	26*	.	18*
COc1cc(N2N=C(c3ccccc3)CC2c2ccccc2)c(C=O)cc1C=O (stereo not drawn)	1	4	107*	4	75*	RORg counter=>40
O=C1[C@@H](CCc2ccccc2)[C@@H]2c3cc4ccccc4cc3C=NN2[C@@H]2c3cc4ccccc4cc3C=NN12	.	.	1	.	.
CCN(CC)c1ccc2cc(C(N)=O)c(=N)oc2c1	-5	-58	55*	-2	24*
